Reference: ChEMBL document CHEMBL5096186, “Design, Synthesis, and Biological Evaluation of Novel Pyrimido[4,5-b]indole Derivatives Against Gram-Negative Multidrug-Resistant Pathogens” (J Med Chem, 2021)
Converted amounts (≈) assume the structure as drawn.

Assays:
[1] = Clearance in Sprague-Dawley rat at 4 mg/kg, iv measured upto 24 hrs by LC-MS/MS analysis; type: ADME, organism-based; details: in vivo
In short: (§1)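 Male Sprague-Dawley rats, n = 3 per group, single intravenous dose. For 4 mg/kg: 180–280 g rats, vehicle 5% DMSO + 5% EtOH + 40% PEG300 + 50% saline, blood from the retrobulbar vein at 0.05–24 h. For 5 and 20 mg/kg: 180–300 g rats, vehicle 5% DMSO + 5% solutol + 90% saline, sampled at 0.083–24 h. Plasma quantified by LC/MS/MS. Parameters from mean plasma concentration by noncompartmental analysis; values are mean ± standard deviation.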

Escherichia coli [2] = test: Antibacterial activity against multidrug resistant wild type Escherichia coli NCTC 13353 assessed as reduction in bacterial growth incubated for 18 to 20 hrs by CLSI based microdilution method; type: functional; details: time 18-20 hrs
In short: (§2)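 Broth microdilution per CLSI. Compounds dissolved in DMSO (levofloxacin and meropenem in water) as 64 μg/mL stock, then serial twofold dilutions in broth giving 64 to 0.008 μg/mL. […] Clinical isolates tested as several strains per group; racemic GP-1 served as positive control; values given as MIC ranges.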

Acinetobacter baumannii [3] = test: Antibacterial activity against wild type Acinetobacter baumannii NCTC 13304 assessed as reduction in bacterial growth incubated for 18 to 20 hrs by CLSI based microdilution method; type: functional; details: time 18-20 hrs; in short: as §2
[4] = Metabolic stability in human liver microsome assessed as intrinsic clearance at 0.1 uM in presence of NADPH incubated upto 60 mins by LC-MS/MS analysis; type: ADME; details: microsomes, 1 h
In short: (§3)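 Compound at 0.1 μM final, in 0.01% DMSO with 0.005% BSA. Incubated with rat or human liver microsomes at 0.33 mg/mL in 0.1 M Tris-HCl, pH 7.4, with 5 mM MgCl₂ and 1 mM NADPH, at 37 °C. Samples at 0, 7, 17, 30 and 60 min quenched with cold methanol and analysed by LC-MS/MS. Half-life, Cl_int and MF% derived as previously described.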

[5] = system: Staphylococcus epidermidis; test: Antibacterial activity against methicillin-sensitive Staphylococcus epidermidis strains 15 1 to 4 assessed as reduction in bacterial growth incubated for 18 to 20 hrs by CLSI based microdilution method; type: functional; details: time 18-20 hrs; in short: as §2
[6] = Cytotoxicity against human L02 cells assessed as cell viability measured for 48 hrs by CCK-8 assay; type: toxicity, cell-based
In short: (§4)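 Cells seeded at 1 × 10⁴ per well and grown for 48 h. Then exposed to test articles at 1–200 μM for another 48 h (n = 6). Viability by CCK-8 added for 2 h, absorbance read at 450 nm. CC50 calculated and reported as the mean.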

[7] = Elimination half life in Sprague-Dawley rat at 4 mg/kg, iv measured upto 24 hrs by LC-MS/MS analysis; type: ADME, organism-based; details: in vivo, read-out: beta t1/2 (converted); in short: as §1
Klebsiella pneumoniae [8] = test: Antibacterial activity agains wild type Klebsiella pneumoniae ATCC BAA-1705 assessed as reduction in bacterial growth incubated for 18 to 20 hrs by CLSI based microdilution method; type: functional; details: time 18-20 hrs
In short: (§5)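 CLSI broth microdilution. Compounds in DMSO (levofloxacin and meropenem in water), serial twofold dilutions in broth, 64 to 0.008 μg/mL. […] Results reported as MIC ranges across strains.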

Pseudomonas aeruginosa [9] = test: Antibacterial activity against IMP4-producing multidrug resistant Pseudomonas aeruginosa assessed as reduction in bacterial growth incubated for 18 to 20 hrs by CLSI based microdilution method; type: functional; details: time 18-20 hrs; in short: as §2
[10] = Volume of distribution at the steady state in Sprague-Dawley rat at 4 mg/kg, iv measured upto 24 hrs by LC-MS/MS analysis; type: ADME, organism-based; details: in vivo, read-out: Vdss; in short: as §1
[11] = Cytotoxicity against human HEK293 cells assessed as cell viability measured for 48 hrs by CCK-8 assay; type: toxicity, cell-based; in short: as §4
[12] = AUC (0 to infinity) in Sprague-Dawley rat at 4 mg/kg, iv measured upto 24 hrs by LC-MS/MS analysis; type: ADME, organism-based; design: time < 24 hrs, dose 4 mg/kg, route iv; details: in vivo; in short: as §1
[13] = Metabolic stability in rat liver microsome assessed as intrinsic clearance at 0.1 uM in presence of NADPH incubated upto 60 mins by LC-MS/MS analysis; type: ADME; details: microsomes, 1 h; in short: as §3
[14] = molecular target: Voltage-gated inwardly rectifying potassium channel KCNH2 (Homo sapiens, UniProt Q12809); test: Inhibition of hERG potassium channel assessed as […] at -80 mV holding potential incubated for 120 seconds by whole cell-automated voltage clamp analysis assay; type: toxicity
In short: (§6)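 Automated whole-cell patch clamp, holding potential −80 mV. Voltage protocol applied every 20 s. Baseline set with external solution containing 0.1% DMSO and stabilised 3 min. Compound applied until steady state, at least 3 min, then washout. Maximum tested concentration 40 μM, or 3 μM for cisapride as positive control.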

Staphylococcus aureus = test: Antibacterial activity against methicillin-sensitive Staphylococcus aureus strains 15 1 to 4 assessed as reduction in bacterial growth incubated for 18 to 20 hrs by CLSI based microdilution method; type: functional; details: time 18-20 hrs; in short: as §2
[15] = Metabolic stability in human liver microsome assessed as elimination half life at 0.1 uM in presence of NADPH incubated upto 60 mins by LC-MS/MS analysis; type: ADME; details: liver microsomes, read-out: beta t1/2; in short: as §3
Pseudomonas aeruginosa [16] = test: Antibacterial activity against multidrug resistant Pseudomonas aeruginosa strains 15 1 to 3 assessed as reduction in bacterial growth incubated for 18 to 20 hrs by CLSI based microdilution method; type: functional; details: time 18-20 hrs; in short: as §2
Escherichia coli [17] = test: Antibacterial activity against ESBL-producing multidrug resistant Escherichia coli assessed as reduction in bacterial growth incubated for 18 to 20 hrs by CLSI based microdilution method; type: functional; details: time 18-20 hrs; in short: as §2
Acinetobacter baumannii [18] = test: Antibacterial activity agains OXA23-producing multidrug resistant Acinetobacter baumannii assessed as reduction in bacterial growth incubated for 18 to 20 hrs by CLSI based microdilution method; type: functional; details: time 18-20 hrs; in short: as §2
Pseudomonas aeruginosa [19] = test: Antibacterial activity against wild type Pseudomonas aeruginosa ATCC 27853 assessed as reduction in bacterial growth incubated for 18 to 20 hrs by CLSI based microdilution method; type: functional; details: time 18-20 hrs; in short: as §5
[20] = Metabolic stability in rat liver microsome assessed as elimination half life at 0.1 uM in presence of NADPH incubated upto 60 mins by LC-MS/MS analysis; type: ADME; details: liver microsomes, read-out: beta t1/2; in short: as §3
[21] = Metabolic stability in rat liver microsome assessed as metabolic bioavailability at 0.1 uM in presence of NADPH incubated upto 60 mins by LC-MS/MS analysis; type: ADME; details: liver microsomes; in short: as §3
[22] = Drug metabolism in Spargue-Dawley rat liver microsomes assessed as formation of M5 metabolite incubated upto 60 mins by UHPLC-MS/MS analysis; type: ADME, Microsome; details: 1 h
In short: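 Male SD rat liver microsomes at 1 mg protein/mL with 2 mM NADP and 5 mM MgCl₂ in 100 mM potassium phosphate, pH 7.4. Compound preincubated 5 min at 37 °C. Samples at 0, 30 and 60 min quenched with cold acetonitrile containing 0.1% formic acid, then analysed by UHPLC-MS/MS. Relative peak areas from extracted ion chromatograms at 60 min.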

Escherichia coli [23] = test: Antibacterial activity against ESBL-producing Escherichia coli ATCC 35218 strains 15 1 to 3 assessed as reduction in bacterial growth incubated for 18 to 20 hrs by CLSI based microdilution method; type: functional; details: time 18-20 hrs; in short: as §5
Klebsiella pneumoniae [24] = test: Antibacterial activity against KPC2-producing multidrug resistant Klebsiella pneumoniae assessed as reduction in bacterial growth incubated for 18 to 20 hrs by CLSI based microdilution method; type: functional; details: time 18-20 hrs; in short: as §2
[25] = MRT in Sprague-Dawley rat at 4 mg/kg, iv measured upto 24 hrs by LC-MS/MS analysis; type: ADME, organism-based; details: in vivo; in short: as §1
[26] = Metabolic stability in human liver microsome assessed as metabolic bioavailability at 0.1 uM in presence of NADPH incubated upto 60 mins by LC-MS/MS analysis; type: ADME; details: liver microsomes; in short: as §3
Klebsiella pneumoniae [27] = test: Antibacterial activity agains wild type Klebsiella pneumoniae ATCC BAA-2470 assessed as reduction in bacterial growth incubated for 18 to 20 hrs by CLSI based microdilution method; type: functional; details: time 18-20 hrs; in short: as §2
Escherichia coli [28] = test: Antibacterial activity against multidrug resistant wild type Escherichia coli ATCC BAA-2340 assessed as reduction in bacterial growth incubated for 18 to 20 hrs by CLSI based microdilution method; type: functional; details: time 18-20 hrs; in short: as §2
Escherichia coli [29] = test: Antibacterial activity against Escherichia coli ATCC 35218 strains 15 1 to 3 assessed as reduction in bacterial growth incubated for 18 to 20 hrs by CLSI based microdilution method; type: functional; details: time 18-20 hrs; in short: as §5
[30] = molecular target: hERG (KCNH2) potassium channel (Homo sapiens, UniProt Q12809); test: Inhibition of hERG potassium channel assessed as maximum inhibition rate at 40 uM at -80 mV holding potential incubated for 120 seconds by whole cell-automated voltage clamp analysis assay relative to control; type: toxicity; details: time 120 sec; in short: as §6
hERG (KCNH2) potassium channel, sequence (Q12809 whole entry): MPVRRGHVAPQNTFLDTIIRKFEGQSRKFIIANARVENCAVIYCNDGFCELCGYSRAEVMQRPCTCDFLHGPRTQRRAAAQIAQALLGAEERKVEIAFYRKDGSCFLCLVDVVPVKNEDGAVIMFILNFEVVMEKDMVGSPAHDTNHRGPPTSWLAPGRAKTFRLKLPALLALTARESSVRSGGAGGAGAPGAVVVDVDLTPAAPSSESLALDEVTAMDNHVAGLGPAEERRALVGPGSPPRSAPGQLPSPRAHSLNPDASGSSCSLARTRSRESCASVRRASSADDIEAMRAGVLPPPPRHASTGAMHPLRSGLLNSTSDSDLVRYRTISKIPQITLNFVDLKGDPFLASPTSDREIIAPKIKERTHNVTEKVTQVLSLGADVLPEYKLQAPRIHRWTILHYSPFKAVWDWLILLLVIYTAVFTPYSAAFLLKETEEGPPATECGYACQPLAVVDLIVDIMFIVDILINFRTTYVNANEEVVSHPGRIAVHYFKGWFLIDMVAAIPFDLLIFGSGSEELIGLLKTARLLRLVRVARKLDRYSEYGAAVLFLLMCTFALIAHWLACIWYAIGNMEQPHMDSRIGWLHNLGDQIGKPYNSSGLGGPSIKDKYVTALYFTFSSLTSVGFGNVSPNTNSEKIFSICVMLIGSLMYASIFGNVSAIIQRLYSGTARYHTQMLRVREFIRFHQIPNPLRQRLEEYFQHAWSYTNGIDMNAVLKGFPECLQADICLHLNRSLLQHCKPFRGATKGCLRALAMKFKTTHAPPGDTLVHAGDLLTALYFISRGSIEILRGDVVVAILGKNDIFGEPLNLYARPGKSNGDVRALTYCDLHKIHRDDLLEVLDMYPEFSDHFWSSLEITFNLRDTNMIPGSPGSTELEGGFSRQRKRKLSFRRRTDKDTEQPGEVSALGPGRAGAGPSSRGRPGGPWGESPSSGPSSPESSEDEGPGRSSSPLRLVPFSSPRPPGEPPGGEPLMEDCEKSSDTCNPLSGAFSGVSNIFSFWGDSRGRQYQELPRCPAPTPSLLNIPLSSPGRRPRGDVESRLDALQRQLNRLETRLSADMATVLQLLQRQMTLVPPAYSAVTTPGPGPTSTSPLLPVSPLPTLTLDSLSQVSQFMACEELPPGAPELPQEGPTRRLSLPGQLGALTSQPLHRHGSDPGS

Voltage-gated inwardly rectifying potassium channel KCNH2, sequence (Q12809 whole entry): as above

Structure (SMILES): CCC(CN)=C1CN(c2nc(Oc3cnc(C)nc3)nc3[nH]c4c(NC)cc(F)cc4c23)C1
- clearance [1]: 86.7 mL/min/kg
- MIC (Escherichia coli [2]): 0.125 µg/mL (≈ 0.279 µM)
- MIC (Acinetobacter baumannii [3]): 0.125 µg/mL (≈ 0.279 µM)
- CLH [4]: 14.3 mL/min/g
- MIC [5]: < 0.008 µg/mL
- CC50 at 48 h [6]: 9.74 µM
- half-life [7]: 3.7 h
- MIC (Klebsiella pneumoniae [8]): 2 µg/mL (≈ 4.46 µM)
- MIC (Pseudomonas aeruginosa [9]): 2 µg/mL (≈ 4.46 µM)
- Vd [10]: 14.7 L/kg
- CC50 at 48 h [11]: 17 µM
- AUC(0-inf) [12]: 776 ng·h/mL
- CLH [13]: 74.3 mL/min/g
- IC50 [14]: > 40 µM
- MIC (Staphylococcus aureus): < 0.008 µg/mL
- half-life at 0.1 µM [15]: 2.45 h
- MIC (Pseudomonas aeruginosa [16]): 0.5 µg/mL (≈ 1.11 µM)
- MIC (Escherichia coli [17]): 0.25 µg/mL (≈ 0.557 µM)
- MIC (Acinetobacter baumannii [18]): 0.125 µg/mL (≈ 0.279 µM)
- MIC (Pseudomonas aeruginosa [19]): 1 µg/mL (≈ 2.23 µM)
- half-life at 0.1 µM [20]: 0.472 h
- Fh at 1 h, 0.1 µM [21]: 37.4%
- Activity [22]: 72.85%
- MIC (Escherichia coli [23]): < 0.008 µg/mL
- MIC (Klebsiella pneumoniae [24]): 1 µg/mL (≈ 2.23 µM)
- MRT [25]: 2.8 h
- Fh at 1 h, 0.1 µM [26]: 57.8%
- MIC (Klebsiella pneumoniae [27]): 1 µg/mL (≈ 2.23 µM)
- MIC (Escherichia coli [28]): 0.25 µg/mL (≈ 0.557 µM)
- MIC (Escherichia coli [29]): < 0.008 µg/mL
- inhibition at 2 min, 40 µM [30]: 41.1%
